Sampled rows, rich in hits. Any-hit rate of the full collection: about 3.3%.
FGF22 binding-1 = FGF22 (human) thermal shift binding; Q9HCT0; recombinant FGF22 thermal shift, SYPRO orange fluorescence; percent of sucrose octasulfate shift, DMSO zero; activity (Tm shift, normalised), % at 9.99 µM; actives 1.5% (n = 340,000);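 active = mean Tm shift, scaled 0 neutral to 100 positive control, at about 1.3% or above, every replicate too, limit read from the data; inconclusive = no clear call, values can overlap the other calls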
Target sequence (Q9HCT0 whole entry, looked up): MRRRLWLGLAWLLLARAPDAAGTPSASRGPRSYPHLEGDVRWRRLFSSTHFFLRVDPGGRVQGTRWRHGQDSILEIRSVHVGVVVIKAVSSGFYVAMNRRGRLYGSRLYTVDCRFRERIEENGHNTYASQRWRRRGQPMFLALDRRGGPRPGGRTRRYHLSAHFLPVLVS
E-selectin induc = induces E-selectin expression in human endothelial cells | P16581 | activation, % at 7.58 µM | actives 0.37% (n = 260,000) | AID 686992 | HUVEC E-selectin immunofluorescence imaging; normalized: neutral wells 0, TNF-alpha wells 100;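 active = mean E-selectin-positive cell signal at least 10% of the positive control, reached in at least 60% of replicates, without over 20% cell loss; inconclusive = no rule given, readout overlaps actives, possibly toxicity-flagged; inactive = the rest, including those meeting only one limit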
Target sequence (P16581 whole entry, looked up): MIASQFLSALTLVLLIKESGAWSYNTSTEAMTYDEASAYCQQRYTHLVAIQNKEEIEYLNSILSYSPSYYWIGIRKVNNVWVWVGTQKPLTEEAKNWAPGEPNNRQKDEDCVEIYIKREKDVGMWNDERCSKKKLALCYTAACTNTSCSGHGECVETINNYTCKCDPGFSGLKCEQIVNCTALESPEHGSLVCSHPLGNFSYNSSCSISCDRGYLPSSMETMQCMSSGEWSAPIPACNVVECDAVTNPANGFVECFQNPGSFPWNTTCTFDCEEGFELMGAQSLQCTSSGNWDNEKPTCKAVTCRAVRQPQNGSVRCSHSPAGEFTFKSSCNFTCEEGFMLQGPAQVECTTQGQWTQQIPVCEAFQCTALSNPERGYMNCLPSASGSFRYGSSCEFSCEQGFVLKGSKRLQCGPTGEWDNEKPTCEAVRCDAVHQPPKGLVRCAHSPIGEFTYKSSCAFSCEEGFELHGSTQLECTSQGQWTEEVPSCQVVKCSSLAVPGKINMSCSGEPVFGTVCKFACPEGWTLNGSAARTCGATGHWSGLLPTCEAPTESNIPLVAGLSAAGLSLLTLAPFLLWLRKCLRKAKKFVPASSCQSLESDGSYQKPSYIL
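Assay system: HUVEC, human umbilical vein endothelial cells / Amount: 3,000 HUVEC/well / Controls: TNF-alpha positive control, DMSO neutral control / Compound dosing: single concentration / Medium: EGM-2 over gelatin coat / Evaluation: percent E-selectin-positive cells / Signal: immunofluorescence imaging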
Xi reactivation = X-chromosome reactivation activator. XiGFP mouse fibroblasts, % GFP-positive cells imaging, 3 d; cells co-treated with 5-aza-dC sensitizer; scaled so ellipticine positive control = 100%. activation, % at 7.58 µM. actives 0.055% (n = 360,000);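 active = mean normalized replicate activation at least 10% and every replicate at or above 10%; inconclusive = only one of the two criteria met; inactive = mean below 10% and not all replicates reach 10%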
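Material: XiGFP fibroblasts, SV40-immortalized; Buffer or medium: DMEM containing 5-aza-dC; Compound dosing: single point; Times: 3 days compound exposure.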
PglD DTNB = inhibitors of Campylobacter jejuni PglD acetyltransferase. purified PglD enzyme, DTNB colorimetric CoA detection. inhibition, % at 12.5 µM. actives 0.098% (n = 360,000); in the data active = inhibition above about 16%, passing the limit was not always enough; inconclusive = no clear call, values can overlap the other calls
Statin myotox sup = protects C2C12 myotubes from simvastatin toxicity. actives 0.78% (n = 330,000). AID 602340. ATP luminescence, 48 h; scaled: DMSO 0, geranylgeraniol control 100. rescue of ATP level, % at 7.49 µM;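 active = mean ATP rescue above about 67%, or every replicate alone reaching that limit, limit read from the data, passing the limit was not always enough; inconclusive = no clear call, values can overlap the other calls; inactive = mean under the limit and some replicate under it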;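 note: myotubes were challenged with 10 µM simvastatin during compound exposure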
DENV2 CPE = inhibitors of DENV2 cytopathic effect; DENV2-infected cells, cytopathic effect rescue, plate reader; actives 1.7% (n = 350,000); CPE inhibition, % at 9.99 µM; in the data active = CPE inhibition above about 20%, passing the limit was not always enough; inconclusive = no clear call, values can overlap the other calls; tested in BHK-21 cells
FGF22 binding-2 = binders of human FGF22 by thermal shift | recombinant FGF22 thermal shift, SYPRO orange fluorescence | AID 720646 | thermal shift activity, °C (ΔTm) at 38 µM | shares compounds with FGF22 binding-1 | actives 2% (n = 1,000);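 active = fitted rise in melting shift crosses a set limit at or below the top valid dose tested; inconclusive = flat fit at mid-level activity, or a poor quality fit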
FGF22 TSA = binds human FGF22 shifting its melting temperature | shares compounds with FGF22 binding-1 | Thermal shift assay, SYPRO orange, melting temperature shift | Tm shift (activity), % at 38 µM | 50 tested, under 10 active | AID 743017;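 active = compounds whose fitted dose curve of melting temperature shift rises past a set threshold within the tested doses; inconclusive = flat curve at moderate activity, or poor curve fit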
SYPRO no-protein = shows thermal shift signal without protein, FGF22 counter-screen. shares compounds with FGF22 binding-1. compound-only SYPRO orange thermal shift counter-screen, no protein. AC50, µM (titrated, usually from 38 µM). actives 2% (n = 1,000). AID 743019;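 active = rising signal whose fitted curve reaches the 0.54 level within the top valid dose, showing a melting point, actives reach about 13 µM in these data; inactive = the rest, including activity in the opposite direction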; note: value is where the raw curve crosses a fixed level and not half-maximal
Large screens that a line does not name were inactive (follow-up assays come after a bar, where shown).

O=C(C(=O)N1CCN(C/C=C/c2ccccc2)CC1)c1ccccc1	FGF22 binding-1 14.8 (no result: PglD DTNB, Statin myotox sup) | FGF22 binding-2 inactive | SYPRO no-protein inactive
COc1ccc(S(=O)(=O)N[C@H]2CC[C@@H](CCNC(=O)CN3CCOCC3)O[C@@H]2CO)cc1	none
O=C(O)COc1ccc(NC(=O)c2ccco2)cc1	none (no result: FGF22 binding-1, E-selectin induc, Xi reactivation, DENV2 CPE)
CCOc1ccc(C(=O)CCC(=O)Nc2ccc(C)cn2)cc1	FGF22 binding-1 13.8 | FGF22 binding-2 inactive | SYPRO no-protein inactive
O=C1N[C@H](Cc2ccccc2)COCc2cnnn2CC[C@@H]1Cc1cccc(F)c1	none (no result: FGF22 binding-1, E-selectin induc, PglD DTNB, Statin myotox sup, DENV2 CPE)
COc1ccc(OC)c(Nc2ccc(Nc3cc(OC)ccc3OC)nn2)c1	FGF22 binding-1 1.8 (no result: E-selectin induc, Statin myotox sup) | FGF22 binding-2 inactive | SYPRO no-protein inactive
COc1ccc(C(=O)C2CCCN(C(=O)c3cc(C(C)C)no3)C2)cc1F (configuration not stated)	FGF22 binding-1 9.8 (no result: PglD DTNB, Statin myotox sup) | FGF22 binding-2 inactive | SYPRO no-protein inactive
CCOC(=O)c1c(NCC(C)C)c2ccccc2[nH]c1=O	none (no result: FGF22 binding-1, E-selectin induc, Xi reactivation, DENV2 CPE)
CC(=O)Nc1ccc(S(=O)(=O)Nc2ccn(Cc3ccccc3Cl)n2)cc1	FGF22 binding-1 2.1 | FGF22 binding-2 inactive | SYPRO no-protein inactive
COc1ccc2c3c([nH]c2c1)[C@@H](CO)N(CC1CC1)CC31CN(C(=O)Nc2cccc(F)c2)C1	none (no result: PglD DTNB, Statin myotox sup)
CCCN1CCN(CCCNC(=O)C2CCCN(c3nc4ccc(OCC)cc4s3)C2)CC1 (configuration not stated)	none (no result: FGF22 binding-1, E-selectin induc, Xi reactivation, DENV2 CPE)
CCc1cc(-c2n[nH]c(C)c2-c2ccc3c(c2)OCCO3)c(O)cc1O	none (no result: FGF22 binding-1, E-selectin induc, Xi reactivation, PglD DTNB, Statin myotox sup, DENV2 CPE) | FGF22 TSA inactive
CCc1nnc(NS(=O)(=O)c2ccc(Nc3ccc([N+](=O)[O-])c4nonc34)cc2)s1	FGF22 binding-1 2.0 (no result: E-selectin induc, PglD DTNB, Statin myotox sup) | FGF22 binding-2 inactive | SYPRO no-protein inactive
Cc1[nH]c2ccccc2c1C(=O)NS(=O)(=O)Nc1ccc(Cl)cc1	FGF22 binding-1 1.6 (no result: E-selectin induc, PglD DTNB, Statin myotox sup) | FGF22 binding-2 inactive | FGF22 TSA inactive | SYPRO no-protein inactive
COC(=O)[C@]1(Cc2ccccc2)N[C@H](CN(C)S(=O)(=O)c2ccc(C)cc2)[C@@H]2C(=O)N(Cc3ccccc3)C(=O)[C@@H]21	FGF22 binding-1 1.4, DENV2 CPE 24.2 (no result: E-selectin induc) | FGF22 binding-2 inactive | SYPRO no-protein inactive
CN(C)C(=O)C[C@H]1CC[C@H](NC(=O)c2ccc(F)cc2)[C@@H](CO)O1	none
COc1ccc(Cc2nnc(NS(=O)(=O)c3ccccc3)s2)cc1	FGF22 binding-1 26 | FGF22 binding-2 inactive | SYPRO no-protein inactive
CC(C)Oc1ccc(F)cc1-c1cc(C(=O)NCc2cccs2)[nH]n1	FGF22 binding-1 1.6, DENV2 CPE inconclusive | FGF22 binding-2 inactive | SYPRO no-protein inactive
COc1cc(NS(=O)(=O)c2ccc(NS(=O)(=O)c3ccc(NC(C)=O)cc3)cc2)nc(OC)n1	FGF22 binding-1 1.4 | FGF22 binding-2 inactive | SYPRO no-protein inactive
C/C(=N\NC(=O)COc1ccc(C)cc1C(C)C)c1cc2ccccc2o1	FGF22 binding-1 20.2 (no result: E-selectin induc, PglD DTNB, Statin myotox sup) | FGF22 binding-2 inactive | SYPRO no-protein inactive
O=C(C[C@H]1CC[C@@H](NC(=O)c2cccc(F)c2)[C@@H](CO)O1)NCCN1CCCC1	none
CCS(=O)(=O)NCC[C@H]1CC[C@H](NC(=O)C2CCC2)[C@@H](CO)O1	none
O=C(C[C@@H]1CC[C@H]2[C@@H](COC[C@@H](O)CN2C(=O)c2ccc(F)cc2)O1)NCc1cccc(F)c1	FGF22 binding-1 1.5 | FGF22 binding-2 inactive | SYPRO no-protein inactive
Cc1ccccc1NCC(=O)N/N=C\C=C\c1cccc([N+](=O)[O-])c1	FGF22 binding-1 1.5 (no result: PglD DTNB, Statin myotox sup) | FGF22 binding-2 inactive | SYPRO no-protein inactive
CO[C@@H]1CN(C)C(=O)c2cc(NC(C)=O)ccc2OC[C@H](C)N(C(=O)c2ccccc2)C[C@@H]1C	none
COCC(=O)N1CC2(C1)[C@H](c1ccccc1)[C@@H](CO)N2C(=O)NC1CCCC1	FGF22 binding-1 1.3 (no result: PglD DTNB, Statin myotox sup) | FGF22 binding-2 inactive | SYPRO no-protein inactive
CC1(Oc2ccc(Cl)cc2)CCN(Cc2ccc(OC(F)(F)F)cc2)C1 (configuration not stated)	none
C[C@H]1CN([C@@H](C)CO)C(=O)Cc2cc(NC(=O)CCC(F)(F)F)ccc2O[C@H]1CN(C)Cc1ccccc1	none
C[C@@H]1CN([C@H](C)CO)C(=O)c2cc(NC(=O)c3ccncc3)ccc2O[C@@H]1CN(C)Cc1ccc(-c2ccccc2)cc1	none
Cc1nc2ccccc2c2oc(C(=O)NCc3ccc4c(c3)OCO4)cc12	FGF22 binding-1 11.5 | FGF22 binding-2 inactive | SYPRO no-protein 6.34µM
CC=Cc1ccc2n(c1=O)C[C@H]1[C@H](CO)[C@@H](C(=O)NCc3cccc(OC)c3)N[C@@H]21 (mixture of isomers)	none
Cc1ccc(NC(=O)COC(=O)Cn2cnc3c2c(=O)n(C)c(=O)n3C)cc1F	FGF22 binding-1 30.1 (no result: E-selectin induc) | FGF22 binding-2 inactive | SYPRO no-protein inactive
COc1ccccc1S(=O)(=O)N[C@@H]1CC[C@H](CCNC(=O)C2CCCC2)O[C@H]1CO	none
CC(C)Oc1ccc(C(=O)NC2CCN(Cc3ccccc3)CC2)cc1	FGF22 binding-1 6.6 | FGF22 binding-2 inactive | SYPRO no-protein inactive
O=C(NCC[C@H]1CC[C@H](NC(=O)C2CCC2)[C@@H](CO)O1)c1ccc(F)cc1	none
O=C(C[C@@H]1CC[C@H]2[C@@H](COC[C@@H](O)CN2Cc2ccccc2)O1)NCCc1ccccc1	none (no result: FGF22 binding-1)
CCc1cc(-c2[nH]ncc2-c2ccc3c(c2)OCCO3)c(O)cc1O	none (no result: FGF22 binding-1, E-selectin induc, Xi reactivation, PglD DTNB, Statin myotox sup, DENV2 CPE) | FGF22 TSA inactive
CC(=O)Nc1ccc(C(=O)/C=C/c2ccco2)cc1	none (no result: FGF22 binding-1, E-selectin induc, Xi reactivation, Statin myotox sup, DENV2 CPE)
CC(=O)c1cccc(NC(=O)c2c(F)c(F)c(F)c(F)c2F)c1	none (no result: FGF22 binding-1, E-selectin induc, Xi reactivation, DENV2 CPE)
C[C@@H]1CN([C@@H](C)CO)C(=O)c2cc(NC(=O)C3CCCCC3)ccc2O[C@@H](C)CCCCO[C@H]1CN(C)Cc1ccccc1	none (no result: Statin myotox sup)

Screening data: PubChem BioAssay, Broad Institute
